Reference: the M2OR odorant receptor database

Columns and labels:
Details in all cases: stereoisomer not certain
UniProt Q7TRR8 = target: T1, UniProt Q7TRR8
T1 sequence (whole entry): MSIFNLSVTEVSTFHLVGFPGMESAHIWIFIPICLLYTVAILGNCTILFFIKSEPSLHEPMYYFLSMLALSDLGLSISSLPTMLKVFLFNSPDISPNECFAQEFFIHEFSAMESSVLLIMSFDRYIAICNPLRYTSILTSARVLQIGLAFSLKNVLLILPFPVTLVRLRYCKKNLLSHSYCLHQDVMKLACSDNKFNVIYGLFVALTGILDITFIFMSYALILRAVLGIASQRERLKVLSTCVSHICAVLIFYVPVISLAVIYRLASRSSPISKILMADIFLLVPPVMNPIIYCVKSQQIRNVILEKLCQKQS
Outline: (§1)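 Values were gathered from published papers (main text and supplementary material), with extra details requested from the original authors when needed, and checked for typos and inconsistencies. Each receptor–molecule pair is called responsive (active) if the original authors judged the measured signal statistically different from baseline, and non-responsive (inactive) otherwise. Assay methods varied by source, often transient mammalian cell-line luciferase assays. Recorded details include cell line, G-protein, co-transfected protein and tags.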

UniProt Q7TRX0 = target: T2, UniProt Q7TRX0
T2 sequence (whole entry): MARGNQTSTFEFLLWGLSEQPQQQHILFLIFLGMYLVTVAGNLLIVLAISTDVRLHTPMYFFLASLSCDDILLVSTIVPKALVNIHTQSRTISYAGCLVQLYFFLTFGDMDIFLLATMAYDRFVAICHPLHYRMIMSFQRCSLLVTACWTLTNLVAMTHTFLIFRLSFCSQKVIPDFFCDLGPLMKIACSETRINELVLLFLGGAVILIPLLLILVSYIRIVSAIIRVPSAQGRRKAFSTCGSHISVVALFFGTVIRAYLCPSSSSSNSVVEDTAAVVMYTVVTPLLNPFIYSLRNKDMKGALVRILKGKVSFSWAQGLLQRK
Outline: as §1

UniProt Q8VF43 = target: T3, UniProt Q8VF43
T3 sequence (whole entry): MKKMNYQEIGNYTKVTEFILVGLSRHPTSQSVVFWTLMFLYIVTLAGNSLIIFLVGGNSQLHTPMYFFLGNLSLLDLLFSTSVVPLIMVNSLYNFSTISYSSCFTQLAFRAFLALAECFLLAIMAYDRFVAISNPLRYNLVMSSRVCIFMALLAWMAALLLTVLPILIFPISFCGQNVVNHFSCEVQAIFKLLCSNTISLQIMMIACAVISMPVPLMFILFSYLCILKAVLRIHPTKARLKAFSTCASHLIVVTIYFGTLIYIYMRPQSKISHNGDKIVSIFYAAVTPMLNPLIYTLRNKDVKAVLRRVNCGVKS
Outline: as §1

UniProt Q8VF52 = target: T4, UniProt Q8VF52
T4 sequence (whole entry): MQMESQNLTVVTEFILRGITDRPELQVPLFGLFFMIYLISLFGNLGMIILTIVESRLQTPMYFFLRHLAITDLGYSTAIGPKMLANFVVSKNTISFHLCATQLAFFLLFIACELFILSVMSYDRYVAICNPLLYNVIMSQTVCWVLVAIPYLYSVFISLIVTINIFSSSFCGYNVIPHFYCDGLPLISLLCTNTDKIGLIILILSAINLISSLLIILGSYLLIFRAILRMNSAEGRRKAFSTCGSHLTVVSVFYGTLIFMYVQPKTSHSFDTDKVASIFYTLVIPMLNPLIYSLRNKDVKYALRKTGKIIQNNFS
Outline: as §1

UniProt Q8VFM8 = target: T5, UniProt Q8VFM8
T5 sequence (whole entry): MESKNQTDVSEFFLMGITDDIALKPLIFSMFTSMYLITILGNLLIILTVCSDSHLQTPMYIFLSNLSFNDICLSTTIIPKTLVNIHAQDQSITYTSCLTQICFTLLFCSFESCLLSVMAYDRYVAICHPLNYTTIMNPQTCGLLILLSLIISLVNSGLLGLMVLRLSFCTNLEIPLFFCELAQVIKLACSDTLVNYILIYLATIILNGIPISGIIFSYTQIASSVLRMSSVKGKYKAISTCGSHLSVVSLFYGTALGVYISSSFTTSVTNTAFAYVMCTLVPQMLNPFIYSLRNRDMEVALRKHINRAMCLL
Outline: as §1

UniProt Q7TRW1 = target: T6, UniProt Q7TRW1
T6 sequence (whole entry): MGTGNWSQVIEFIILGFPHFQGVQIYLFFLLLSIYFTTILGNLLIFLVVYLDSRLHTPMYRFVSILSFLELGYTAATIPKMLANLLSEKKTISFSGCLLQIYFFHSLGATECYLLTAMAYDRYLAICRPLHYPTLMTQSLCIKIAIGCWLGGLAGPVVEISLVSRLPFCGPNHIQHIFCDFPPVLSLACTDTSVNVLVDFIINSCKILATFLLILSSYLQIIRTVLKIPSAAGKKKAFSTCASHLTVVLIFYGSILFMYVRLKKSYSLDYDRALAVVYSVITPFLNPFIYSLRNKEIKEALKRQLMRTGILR
Outline: as §1

UniProt Q8VEU7 = target: T7, UniProt Q8VEU7
T7 sequence (whole entry): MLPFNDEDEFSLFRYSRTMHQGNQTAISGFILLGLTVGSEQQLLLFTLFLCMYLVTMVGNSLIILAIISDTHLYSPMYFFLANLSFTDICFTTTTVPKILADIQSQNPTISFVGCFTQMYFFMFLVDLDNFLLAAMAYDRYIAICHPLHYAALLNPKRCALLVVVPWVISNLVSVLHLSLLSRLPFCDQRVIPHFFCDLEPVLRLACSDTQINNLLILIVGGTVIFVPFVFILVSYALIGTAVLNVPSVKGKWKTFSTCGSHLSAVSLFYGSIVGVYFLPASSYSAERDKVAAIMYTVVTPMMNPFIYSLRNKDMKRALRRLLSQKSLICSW
Outline: as §1

UniProt Q8VF05 = target: T8, UniProt Q8VF05
T8 sequence (whole entry): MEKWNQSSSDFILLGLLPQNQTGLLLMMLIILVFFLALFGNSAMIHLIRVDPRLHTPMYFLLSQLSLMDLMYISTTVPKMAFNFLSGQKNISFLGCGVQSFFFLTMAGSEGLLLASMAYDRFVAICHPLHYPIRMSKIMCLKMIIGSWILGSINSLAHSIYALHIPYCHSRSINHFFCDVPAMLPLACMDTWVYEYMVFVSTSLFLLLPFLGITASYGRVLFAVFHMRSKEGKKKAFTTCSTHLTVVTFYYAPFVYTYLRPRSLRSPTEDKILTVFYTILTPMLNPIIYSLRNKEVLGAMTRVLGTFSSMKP
Outline: as §1

UniProt Q8VF24 = target: T9, UniProt Q8VF24
T9 sequence (whole entry): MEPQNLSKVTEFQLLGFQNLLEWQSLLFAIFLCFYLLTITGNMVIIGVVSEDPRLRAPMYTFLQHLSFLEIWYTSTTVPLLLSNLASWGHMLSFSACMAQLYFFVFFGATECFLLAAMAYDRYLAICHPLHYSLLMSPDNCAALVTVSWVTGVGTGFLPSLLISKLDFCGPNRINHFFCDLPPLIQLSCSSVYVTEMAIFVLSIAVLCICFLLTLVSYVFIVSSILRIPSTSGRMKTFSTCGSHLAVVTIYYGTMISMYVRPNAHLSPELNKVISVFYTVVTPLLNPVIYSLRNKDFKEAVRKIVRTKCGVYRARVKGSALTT
Outline: as §1

UniProt Q8VF44 = target: T10, UniProt Q8VF44
T10 sequence (whole entry): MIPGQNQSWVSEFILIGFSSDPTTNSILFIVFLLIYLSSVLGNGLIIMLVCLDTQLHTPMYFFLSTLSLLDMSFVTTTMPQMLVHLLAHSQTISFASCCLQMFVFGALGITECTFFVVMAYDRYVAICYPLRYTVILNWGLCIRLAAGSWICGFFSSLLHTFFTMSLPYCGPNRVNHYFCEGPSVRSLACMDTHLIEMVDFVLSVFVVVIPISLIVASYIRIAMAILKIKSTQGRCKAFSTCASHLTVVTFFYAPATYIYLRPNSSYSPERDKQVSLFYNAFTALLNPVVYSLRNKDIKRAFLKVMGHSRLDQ
Outline: as §1

UniProt Q8VFG6 = target: T11, UniProt Q8VFG6
T11 sequence (whole entry): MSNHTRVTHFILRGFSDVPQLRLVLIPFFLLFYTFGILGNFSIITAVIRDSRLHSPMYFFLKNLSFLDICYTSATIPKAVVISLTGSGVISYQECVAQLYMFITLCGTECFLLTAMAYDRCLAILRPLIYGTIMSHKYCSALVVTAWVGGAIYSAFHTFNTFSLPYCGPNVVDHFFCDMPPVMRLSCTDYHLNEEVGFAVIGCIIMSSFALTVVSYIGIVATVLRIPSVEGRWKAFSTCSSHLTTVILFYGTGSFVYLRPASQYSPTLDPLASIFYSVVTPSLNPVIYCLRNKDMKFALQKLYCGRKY
Outline: as §1

UniProt Q8VF06 = target: UniProt Q8VF06
Outline: as §1

Chain of UniProt Q8VF06 (Q8VF06 as listed by the source): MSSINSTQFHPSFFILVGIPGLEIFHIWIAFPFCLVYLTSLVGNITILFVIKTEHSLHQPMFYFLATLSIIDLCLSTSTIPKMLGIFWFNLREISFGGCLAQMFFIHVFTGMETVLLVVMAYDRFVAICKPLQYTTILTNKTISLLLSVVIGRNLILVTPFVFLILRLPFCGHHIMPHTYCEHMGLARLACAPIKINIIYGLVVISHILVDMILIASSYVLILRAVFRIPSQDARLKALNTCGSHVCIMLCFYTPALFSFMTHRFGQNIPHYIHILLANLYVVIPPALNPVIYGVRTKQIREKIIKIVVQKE

Row | SMILES | odorant receptor agonist call (UniProt Q7TRR8) | odorant receptor agonist call (UniProt Q7TRX0) | odorant receptor agonist call (UniProt Q8VF43) | odorant receptor agonist call (UniProt Q8VF52) | odorant receptor agonist call (UniProt Q8VFM8) | odorant receptor agonist call (UniProt Q7TRW1) | odorant receptor agonist call (UniProt Q8VEU7) | odorant receptor agonist call (UniProt Q8VF05) | odorant receptor agonist call (UniProt Q8VF24) | odorant receptor agonist call (UniProt Q8VF44) | odorant receptor agonist call (UniProt Q8VFG6) | odorant receptor agonist call (UniProt Q8VF06)
1 | O=C([O-])CCCCCCC(=O)[O-].[H+].[H+] | inactive | inactive | inactive | inactive | inactive |  |  |  |  |  |  | 
2 | CC(=O)OCC=C(C)C |  | inactive | inactive | inactive | inactive | inactive | inactive | active | inactive | inactive | inactive | 
3 | CCCCC(=O)O | inactive | inactive | inactive | inactive | inactive | inactive | inactive | inactive | inactive | inactive | inactive | inactive
4 | CCCCCCCC(C)=O |  | inactive | inactive | inactive | inactive | inactive | inactive | inactive | inactive | inactive | inactive | 
5 | CCCCOC=O |  | inactive | inactive | inactive | inactive | inactive | inactive | inactive | inactive | inactive | inactive | 
6 | CCCCC(=O)CC |  | inactive | inactive | inactive | inactive | inactive | inactive | active | inactive | inactive | inactive | 
7 | O=C([O-])CCCCC(=O)[O-].[H+].[H+] | inactive |  |  |  |  |  |  |  |  |  |  | 
8 | O=C(O)CCCCCBr | inactive | inactive | inactive | inactive | inactive |  |  |  |  |  |  | inactive
9 | O=C(c1ccccc1)c1ccccc1 |  | inactive | inactive | inactive | inactive | inactive | inactive | inactive | inactive | active | inactive | 
10 | C=CCOC(=O)CCCCCC |  | inactive | inactive | inactive | inactive | inactive | inactive | inactive | inactive | inactive | inactive | 
11 | CC12CCC(CC1=O)C2(C)C (centres undefined) |  | inactive | inactive | active | inactive | inactive | active | inactive | active | inactive | inactive | 
